The source made the active and inactive calls.
Tests used:
[1] = molecular target: DNA polymerase (Drosophila melanogaster) (UniProt Q9GV40); assay: Inhibition of fruit fly DNA polymerase epsilon at 200 uM
Summary of the method: (§1)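 Compound dissolved in DMSO and sonicated 30 s, then held with each polymerase (final 0.05 U) in 50 mM Tris-HCl pH 7.5, 1 mM DTT, 50% glycerol, 0.1 mM EDTA at 0 °C for 10 min. Reaction with poly(dA)/oligo(dT)12-18 and dTTP ran 60 min at 37 °C (Taq at 74 °C). Activity relative to no-compound control; means ± SEM, four independent experiments.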

[2] = molecular target: T1, DNA polymerase iota (Homo sapiens) (UniProt Q9UNA4); assay: Inhibition of human DNA polymerase iota at 200 uM; summary of the method: as §1
T1 sequence (whole entry): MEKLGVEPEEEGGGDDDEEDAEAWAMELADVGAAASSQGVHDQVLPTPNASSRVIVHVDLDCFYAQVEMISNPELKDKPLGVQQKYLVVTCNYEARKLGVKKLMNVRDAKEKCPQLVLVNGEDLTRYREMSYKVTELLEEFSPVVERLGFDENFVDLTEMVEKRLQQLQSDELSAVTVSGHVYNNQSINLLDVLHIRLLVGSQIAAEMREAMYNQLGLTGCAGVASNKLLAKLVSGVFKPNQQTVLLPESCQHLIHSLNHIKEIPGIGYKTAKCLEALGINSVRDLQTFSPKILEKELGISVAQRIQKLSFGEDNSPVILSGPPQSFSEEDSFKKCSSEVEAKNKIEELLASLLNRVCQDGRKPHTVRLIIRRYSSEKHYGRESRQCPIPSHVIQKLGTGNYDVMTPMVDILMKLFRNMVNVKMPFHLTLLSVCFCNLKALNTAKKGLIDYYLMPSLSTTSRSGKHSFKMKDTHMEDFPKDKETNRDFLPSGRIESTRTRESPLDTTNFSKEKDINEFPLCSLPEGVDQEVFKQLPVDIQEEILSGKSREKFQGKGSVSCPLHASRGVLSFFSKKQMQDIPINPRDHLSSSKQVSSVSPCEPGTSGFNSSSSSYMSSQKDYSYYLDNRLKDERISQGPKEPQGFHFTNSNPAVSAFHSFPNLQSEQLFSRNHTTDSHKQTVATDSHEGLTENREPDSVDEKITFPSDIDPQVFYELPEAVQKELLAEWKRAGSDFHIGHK

[3] = test system: Brassica oleracea var. botrytis; assay: Inhibition of cauliflower DNA polymerase epsilon at 200 uM; summary of the method: as §1
[4] = test system: Human immunodeficiency virus; assay: Inhibition of HIV reverse transcriptase at 200 uM
[5] = molecular target: T2, DNA polymerase kappa (Homo sapiens) (UniProt Q9UBT6); assay: Inhibition of human DNA polymerase kappa at 200 uM; summary of the method: as §1
T2 sequence (whole entry): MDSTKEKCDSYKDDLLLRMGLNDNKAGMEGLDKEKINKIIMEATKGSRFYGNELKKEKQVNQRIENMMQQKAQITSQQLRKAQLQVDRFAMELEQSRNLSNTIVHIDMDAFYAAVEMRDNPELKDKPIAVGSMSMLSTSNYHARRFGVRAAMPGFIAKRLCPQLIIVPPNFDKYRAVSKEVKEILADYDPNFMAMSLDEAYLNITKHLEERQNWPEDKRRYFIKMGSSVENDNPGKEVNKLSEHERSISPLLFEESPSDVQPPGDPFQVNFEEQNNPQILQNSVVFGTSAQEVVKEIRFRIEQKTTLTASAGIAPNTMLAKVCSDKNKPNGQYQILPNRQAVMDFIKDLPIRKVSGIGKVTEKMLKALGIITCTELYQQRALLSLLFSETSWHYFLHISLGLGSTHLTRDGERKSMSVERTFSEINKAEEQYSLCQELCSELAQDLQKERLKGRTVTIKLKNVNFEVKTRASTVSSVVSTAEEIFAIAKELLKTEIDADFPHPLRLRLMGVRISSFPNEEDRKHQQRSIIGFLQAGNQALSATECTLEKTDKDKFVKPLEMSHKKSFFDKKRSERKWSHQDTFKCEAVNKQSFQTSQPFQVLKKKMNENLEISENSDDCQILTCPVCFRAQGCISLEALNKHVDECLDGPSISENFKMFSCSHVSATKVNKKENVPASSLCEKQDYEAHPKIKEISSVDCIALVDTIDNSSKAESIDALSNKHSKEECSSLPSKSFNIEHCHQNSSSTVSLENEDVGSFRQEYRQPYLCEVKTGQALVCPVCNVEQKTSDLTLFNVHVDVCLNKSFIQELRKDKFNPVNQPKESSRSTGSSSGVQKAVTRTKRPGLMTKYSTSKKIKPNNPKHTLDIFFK

Escherichia coli = assay: Inhibition of Escherichia coli DNA polymerase I Klenow fragment at 200 uM; summary of the method: as §1
[6] = test system: T4 polynucleotide kinase (Bacteriophage T4); assay: Inhibition of T4 polynucleotide kinase at 200 uM
[7] = molecular target: T3, DNA polymerase alpha subunit B (Bos taurus) (UniProt Q58D13); assay: Inhibition of primase activity of calf polymerase alpha at 200 uM
T3 sequence (whole entry): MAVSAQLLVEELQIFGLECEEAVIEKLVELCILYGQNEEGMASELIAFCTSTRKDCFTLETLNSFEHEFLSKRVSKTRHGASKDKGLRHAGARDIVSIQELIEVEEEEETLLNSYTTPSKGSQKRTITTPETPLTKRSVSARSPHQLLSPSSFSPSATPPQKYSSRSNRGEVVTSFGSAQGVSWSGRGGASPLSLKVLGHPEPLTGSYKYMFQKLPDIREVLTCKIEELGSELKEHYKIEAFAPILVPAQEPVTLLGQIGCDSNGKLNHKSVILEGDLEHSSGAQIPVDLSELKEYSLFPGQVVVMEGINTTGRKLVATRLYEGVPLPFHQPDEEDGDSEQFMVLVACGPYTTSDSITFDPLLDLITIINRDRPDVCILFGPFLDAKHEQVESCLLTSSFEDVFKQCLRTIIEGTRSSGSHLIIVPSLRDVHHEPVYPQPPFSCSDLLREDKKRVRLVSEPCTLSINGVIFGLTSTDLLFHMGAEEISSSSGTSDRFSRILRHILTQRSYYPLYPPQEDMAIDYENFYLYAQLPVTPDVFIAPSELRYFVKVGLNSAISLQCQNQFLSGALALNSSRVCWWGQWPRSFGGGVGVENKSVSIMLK

Homo sapiens [8] = species: Homo sapiens; assay: Inhibition of human topoisomerase type 2 at 200 uM
Summary of the method: (§2)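 Each enzyme (0.05 U) was incubated with 200 μM compound. Activity was expressed as a percentage of the activity without compound (100%). Means ± SEM of four independent experiments.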

[9] = test system: T7 RNA polymerase (Bacteriophage T7); assay: Inhibition of T7 RNA polymerase at 200 uM
Homo sapiens [10] = species: Homo sapiens; assay: Inhibition of human telomerse at 200 uM; summary of the method: as §2
[11] = molecular target: DNA polymerase I, thermostable (Thermus aquaticus) (UniProt P19821); assay: Inhibition of Taq polymerase at 200 uM; summary of the method: as §1
[12] = molecular target: DNA polymerase beta (Rattus norvegicus) (UniProt P06766); assay: Inhibition of rat DNA polymerase beta at 200 uM; summary of the method: as §1
Mus musculus = species: Mus musculus; assay: Inhibition of mouse inosine 5-monophosphate dehydrogenase type 2 at 200 uM; summary of the method: as §2

Measured: Activity

Sequence of DNA polymerase (Drosophila melanogaster) (Q9GV40 as listed by the source): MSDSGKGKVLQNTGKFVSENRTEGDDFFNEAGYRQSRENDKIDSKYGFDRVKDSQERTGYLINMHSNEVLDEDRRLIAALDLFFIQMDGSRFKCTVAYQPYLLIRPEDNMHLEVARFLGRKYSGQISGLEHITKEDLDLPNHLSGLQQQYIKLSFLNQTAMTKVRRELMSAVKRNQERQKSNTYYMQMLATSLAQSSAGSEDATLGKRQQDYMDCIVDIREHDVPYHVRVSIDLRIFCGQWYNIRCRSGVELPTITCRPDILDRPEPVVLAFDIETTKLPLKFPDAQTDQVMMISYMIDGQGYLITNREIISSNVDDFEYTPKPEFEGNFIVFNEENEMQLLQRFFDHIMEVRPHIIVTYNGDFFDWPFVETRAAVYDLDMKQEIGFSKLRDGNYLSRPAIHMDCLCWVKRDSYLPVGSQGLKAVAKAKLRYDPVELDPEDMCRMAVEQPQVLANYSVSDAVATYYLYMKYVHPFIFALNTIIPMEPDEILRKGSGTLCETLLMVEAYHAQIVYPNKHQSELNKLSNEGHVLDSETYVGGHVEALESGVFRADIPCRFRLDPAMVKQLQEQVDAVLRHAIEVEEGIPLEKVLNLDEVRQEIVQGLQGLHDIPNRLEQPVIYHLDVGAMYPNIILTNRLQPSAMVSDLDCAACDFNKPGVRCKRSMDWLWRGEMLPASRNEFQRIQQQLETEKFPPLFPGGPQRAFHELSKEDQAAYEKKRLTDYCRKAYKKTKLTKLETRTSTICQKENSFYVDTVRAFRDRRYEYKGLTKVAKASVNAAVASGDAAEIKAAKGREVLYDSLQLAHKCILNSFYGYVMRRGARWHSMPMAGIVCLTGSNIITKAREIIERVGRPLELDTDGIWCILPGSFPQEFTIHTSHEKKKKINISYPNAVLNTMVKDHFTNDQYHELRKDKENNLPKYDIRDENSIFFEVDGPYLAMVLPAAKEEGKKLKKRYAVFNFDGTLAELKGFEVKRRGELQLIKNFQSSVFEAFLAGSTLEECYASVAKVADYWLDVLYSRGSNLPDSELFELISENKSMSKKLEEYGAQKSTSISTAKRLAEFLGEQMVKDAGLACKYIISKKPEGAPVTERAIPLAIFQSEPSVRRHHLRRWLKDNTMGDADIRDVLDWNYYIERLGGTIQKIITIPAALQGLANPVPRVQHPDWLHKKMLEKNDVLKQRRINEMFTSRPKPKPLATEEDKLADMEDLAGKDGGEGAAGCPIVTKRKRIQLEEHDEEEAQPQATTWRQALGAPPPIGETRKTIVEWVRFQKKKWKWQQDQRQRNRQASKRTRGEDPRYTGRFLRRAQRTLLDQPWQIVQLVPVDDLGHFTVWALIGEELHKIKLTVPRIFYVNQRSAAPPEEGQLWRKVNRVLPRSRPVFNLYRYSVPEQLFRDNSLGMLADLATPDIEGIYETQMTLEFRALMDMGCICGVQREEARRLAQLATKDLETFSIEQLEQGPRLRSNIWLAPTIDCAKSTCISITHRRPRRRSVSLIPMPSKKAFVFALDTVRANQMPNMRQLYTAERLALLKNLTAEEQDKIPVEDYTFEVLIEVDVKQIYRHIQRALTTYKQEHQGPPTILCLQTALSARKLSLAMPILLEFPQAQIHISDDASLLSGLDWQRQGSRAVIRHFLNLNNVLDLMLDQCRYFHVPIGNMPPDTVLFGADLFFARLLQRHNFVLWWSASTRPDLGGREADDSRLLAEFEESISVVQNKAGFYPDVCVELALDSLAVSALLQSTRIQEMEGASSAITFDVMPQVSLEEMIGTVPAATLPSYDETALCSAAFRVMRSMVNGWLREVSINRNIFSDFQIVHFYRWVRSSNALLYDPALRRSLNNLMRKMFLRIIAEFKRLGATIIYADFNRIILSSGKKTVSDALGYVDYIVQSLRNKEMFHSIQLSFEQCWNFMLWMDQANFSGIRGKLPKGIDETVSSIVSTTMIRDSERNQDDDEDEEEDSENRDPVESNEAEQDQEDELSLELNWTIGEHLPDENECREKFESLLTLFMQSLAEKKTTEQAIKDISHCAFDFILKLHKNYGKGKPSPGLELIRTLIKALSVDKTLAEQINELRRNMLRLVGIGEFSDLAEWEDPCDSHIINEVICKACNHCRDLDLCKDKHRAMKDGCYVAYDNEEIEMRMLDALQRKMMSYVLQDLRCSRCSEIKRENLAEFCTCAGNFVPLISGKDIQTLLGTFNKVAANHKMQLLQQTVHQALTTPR
Sequence of DNA polymerase I, thermostable (Thermus aquaticus) (P19821 whole entry): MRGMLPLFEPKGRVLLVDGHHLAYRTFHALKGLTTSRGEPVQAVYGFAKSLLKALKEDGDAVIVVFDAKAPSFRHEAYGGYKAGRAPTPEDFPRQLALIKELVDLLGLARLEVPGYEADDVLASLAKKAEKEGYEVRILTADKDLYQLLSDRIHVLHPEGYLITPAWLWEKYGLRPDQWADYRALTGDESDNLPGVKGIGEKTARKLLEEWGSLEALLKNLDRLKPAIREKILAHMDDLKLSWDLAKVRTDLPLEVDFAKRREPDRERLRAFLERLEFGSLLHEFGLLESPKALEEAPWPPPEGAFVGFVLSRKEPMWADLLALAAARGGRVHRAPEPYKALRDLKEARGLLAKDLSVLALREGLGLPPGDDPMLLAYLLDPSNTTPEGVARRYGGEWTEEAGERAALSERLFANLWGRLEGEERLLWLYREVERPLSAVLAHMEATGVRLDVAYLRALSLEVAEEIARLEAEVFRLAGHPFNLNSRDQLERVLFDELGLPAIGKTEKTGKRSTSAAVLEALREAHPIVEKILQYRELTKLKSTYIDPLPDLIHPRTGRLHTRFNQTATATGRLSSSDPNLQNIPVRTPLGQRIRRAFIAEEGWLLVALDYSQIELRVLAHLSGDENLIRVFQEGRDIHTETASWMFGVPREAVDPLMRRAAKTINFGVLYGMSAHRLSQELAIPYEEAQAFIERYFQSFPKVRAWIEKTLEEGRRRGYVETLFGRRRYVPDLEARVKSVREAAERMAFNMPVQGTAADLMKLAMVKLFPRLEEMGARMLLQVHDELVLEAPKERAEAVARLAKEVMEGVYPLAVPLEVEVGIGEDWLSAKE

C/C(=C\CC[C@H](C)C(=O)O)[C@H]1CC[C@H](C(=O)O)CC1
inactive: [1] | [2] | [3] | [4] | [5] | Escherichia coli | [6] | [7] | Homo sapiens [8] | [9] | Homo sapiens [10] | [11] | [12] | Mus musculus

— ChEMBL document CHEMBL1157184, “Hymenoic acid, a novel specific inhibitor of human DNA polymerase lambda from a fungus of Hymenochaetaceae sp” (Bioorg Med Chem, 2008)
